# Results from different studies.
# Lines come from different studies, so protocols differ. pIC50: −log10 of the molar value.
# Cell line: HEK293
# Observed: cell growth or viability
Structure (SMILES),test,conditions,measurement,result
C[C@@H](c1cc(Cl)cc(Cl)c1)N(C)c1ncc2c(N)nc(N)nc2n1,MTT,24 h,CC50,31.2 µM
CC1c2cc(c(O)cc2O)C(C)c2cc(c(O)cc2O)C(C)c2cc(c(O)cc2O)C(C)c2cc1c(O)cc2O (stereo not drawn),ATP luminescence,24 h,CC50,21.2 µM
Cc1ccc2oc(-c3cc(NC(=O)Cc4ccccc4)ccc3Cl)nc2c1,MTT,24 h,CC50,> 400 µM
CC/C(=C(\c1ccccc1)c1ccc(OCCN(C)C)cc1)c1ccccc1,resazurin,20 h,CC50,5.62 µM
CO[C@H]1C[C@@H](C[C@H](C)[C@H]2CC(=O)[C@@H](C)/C=C(\C)[C@H](O)[C@H](OC)C(=O)[C@@H](C)C[C@@H](C)/C=C/C=C/C=C(\C)[C@H](OC)C[C@H]3CC[C@H](C)[C@](O)(O3)C(=O)C(=O)N3CCCC[C@@H]3C(=O)O2)CC[C@@H]1OCCO (racemic),MTT,24 h,CC50,63.7 µM
CCn1cc(C(=O)NCCNCCO)c(=O)c2cc(OC)c(OCc3cc(F)cc(F)c3)cc21,resazurin,20 h,CC50,> 32 µg/mL
Cc1c2ccncc2c(C)c2c1[nH]c1ccc(OCCN(C)C)cc12,MTS,,pIC50,5.50
O=P(O)(O)c1cc2c(O)c(c1)Cc1cc(P(=O)(O)O)cc(c1O)Cc1cc(P(=O)(O)O)cc(c1O)Cc1cc(P(=O)(O)O)cc(c1O)Cc1cc(P(=O)(O)O)cc(c1O)Cc1cc(P(=O)(O)O)cc(c1O)Cc1cc(P(=O)(O)O)cc(c1O)Cc1cc(P(=O)(O)O)cc(c1O)C2,MTT,24 h,CC50,608 µM
CC(C)(O)c1coc(S(=O)(=O)NC(=O)Nc2c3c(cc4c2CCC4)CCC3)c1,MTT,"10 µM, 4 h",viability,95.2%
